Data as given in ChEMBL document CHEMBL1926518, “Synthesis of macrolones with central piperazine ring in the linker and its influence on antibacterial activity” (2011).
≈ marks a conversion by molar mass, not a printed value.

How the values were obtained:
Format in all cases: functional
Staphylococcus aureus [1] = experiment: Antibacterial activity against inducible macrolide, licosamide and streptogramin-resistant Staphylococcus aureus 90256/97 by broth microdilution technique
In short: (§1)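 MICs were determined by CLSI broth microdilution, with double dilutions of compound. Staphylococci were grown on Mueller–Hinton agar before testing. Results are given in µg/mL.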

Streptococcus pyogenes [2] = experiment: Antibacterial activity against inducible macrolide, licosamide and streptogramin-resistant Streptococcus pyogenes Finland 11 by broth microdilution technique
In short: (§2)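 MICs were determined by CLSI broth microdilution, with double dilutions of compound. In the streptococcal medium, 5% horse serum replaced lysed blood. Streptococci were grown on Columbia agar with 5% sheep blood before testing. Results are given in µg/mL.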

Streptococcus pyogenes [3] = experiment: Antibacterial activity against erythromycin-sensitive Streptococcus pyogenes 3565 by broth microdilution technique
In short: (§3)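 Streptococcal MICs by CLSI broth microdilution with doubling dilutions, but with 5% horse serum in the medium in place of lysed blood. Before testing, strains were grown on Columbia agar with 5% sheep blood. Values reported in µg/mL.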

Streptococcus pneumoniae [4] = experiment: Antibacterial activity against inducible macrolide-resistant, constitutive licosamide and streptogramin-resistant Streptococcus pneumoniae 134 GR-Micro by broth microdilution technique; in short: as §2
Staphylococcus aureus [5] = experiment: Antibacterial activity against efflux-mediated macrolide-resistant Staphylococcus aureus PK1 by broth microdilution technique; in short: as §1
Streptococcus pneumoniae [6] = experiment: Antibacterial activity against erythromycin-sensitive Streptococcus pneumoniae SP030 by broth microdilution technique; in short: as §3
Streptococcus pneumoniae [7] = experiment: Antibacterial activity against efflux-mediated macrolide-resistant Streptococcus pneumoniae Ci137 by broth microdilution technique; in short: as §2
Staphylococcus aureus [8] = experiment: Antibacterial activity against erythromycin-sensitive Staphylococcus aureus ATCC 13709 by broth microdilution technique
In short: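 MIC by broth microdilution per CLSI guidelines with doubling dilutions of compounds. Before testing, staphylococci were grown on Mueller–Hinton agar. Values reported in µg/mL.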

Streptococcus pyogenes [9] = experiment: Antibacterial activity against efflux-mediated macrolide-resistant Streptococcus pyogenes 3 Finland by broth microdilution technique; in short: as §2
Staphylococcus aureus [10] = experiment: Antibacterial activity against constitutive macrolide, licosamide and streptogramin-resistant Staphylococcus aureus PK2 by broth microdilution technique; in short: as §1
Streptococcus pyogenes [11] = experiment: Antibacterial activity against constitutive macrolide, licosamide and streptogramin-resistant Streptococcus pyogenes 166 GR-Micro by broth microdilution technique; in short: as §2
Streptococcus pneumoniae [12] = experiment: Antibacterial activity against constitutive macrolide, licosamide and streptogramin-resistant Streptococcus pneumoniae 58 Spain by broth microdilution technique; in short: as §2
Haemophilus influenzae = experiment: Antibacterial activity against Haemophilus influenzae ATCC 49247 by broth microdilution technique
In short: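 MIC by broth microdilution per CLSI guidelines with doubling dilutions of compounds. Before testing, organisms were grown on Mueller-Hinton chocolate agar. Values reported in µg/mL.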

Moraxella catarrhalis = experiment: Antibacterial activity against Moraxella catarrhalis ATCC 23246 by broth microdilution technique
In short: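 MIC by broth microdilution per CLSI guidelines with doubling dilutions of compounds. Before testing, organisms were grown on Columbia agar with 5% sheep blood. Values reported in µg/mL.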

| Structure (SMILES) | MIC (Staphylococcus aureus [1]) | MIC (Streptococcus pyogenes [2]) | MIC (Streptococcus pyogenes [3]) | MIC (Streptococcus pneumoniae [4]) | MIC (Staphylococcus aureus [5]) | MIC (Streptococcus pneumoniae [6]) | MIC (Streptococcus pneumoniae [7]) | MIC (Staphylococcus aureus [8]) | MIC (Streptococcus pyogenes [9]) | MIC (Staphylococcus aureus [10]) | MIC (Streptococcus pyogenes [11]) | MIC (Streptococcus pneumoniae [12]) | MIC (Haemophilus influenzae) | MIC (Moraxella catarrhalis) |
| --- | --- | --- | --- | --- | --- | --- | --- | --- | --- | --- | --- | --- | --- | --- |
| CCOC(=O)c1cn(C2CC2)c2ccc(C#CCN3CCNCC3)cc2c1=O | > 64 µg/mL | > 64 µg/mL | > 64 µg/mL | > 64 µg/mL | > 64 µg/mL | > 64 µg/mL | > 64 µg/mL | > 64 µg/mL | > 64 µg/mL | > 64 µg/mL | > 64 µg/mL | > 64 µg/mL | > 64 µg/mL | > 64 µg/mL |
| CCOC(=O)c1cn(CC)c2ccc(/C=C/CN3CCNCC3)cc2c1=O | > 64 µg/mL | > 64 µg/mL | > 64 µg/mL | > 64 µg/mL | > 64 µg/mL | 64 µg/mL (≈ 173 µM) | > 64 µg/mL | > 64 µg/mL | > 64 µg/mL | > 64 µg/mL | > 64 µg/mL | > 64 µg/mL | > 64 µg/mL | > 64 µg/mL |
| CCOC(=O)c1cn(C2CC2)c2ccc(C#CCN3CCN(CCC(=O)O[C@H]4[C@H](C)O[C@@H](O[C@H]5[C@H](C)[C@@H](O[C@@H]6O[C@H](C)C[C@H](N(C)C)[C@H]6O)[C@](C)(O)C[C@@H](C)CN(C)[C@H](C)[C@@H](OC)[C@](C)(O)[C@@H](CC)OC(=O)[C@@H]5C)C[C@@]4(C)OC)CC3)cc2c1=O | > 64 µg/mL | ≤ 0.125 µg/mL | ≤ 0.125 µg/mL | 0.25 µg/mL (≈ 0.209 µM) | 64 µg/mL (≈ 53.5 µM) | ≤ 0.125 µg/mL | ≤ 0.125 µg/mL | 4 µg/mL (≈ 3.34 µM) | 0.5 µg/mL (≈ 0.418 µM) | > 64 µg/mL | 32 µg/mL (≈ 26.7 µM) | 0.5 µg/mL (≈ 0.418 µM) | 16 µg/mL (≈ 13.4 µM) | 4 µg/mL (≈ 3.34 µM) |
